Values after ≈ are worked out from the molar mass of the structure shown. Values joined by “and” are separate entries in the source; they are usually repeats but may differ in a detail not shown here. Equal values may be shown once.
How the values were obtained:
Candida albicans [1] = assay: In vitro antifungal activity against Candida albicans CY 1002; assay type: functional, organism-based
Chitin synthase 1 = Chitin synthase 1 (Candida albicans, UniProt P23316); assay: Inhibitory of Candida albicans chitin synthase 1
Chitin synthase 1, sequence (P23316 whole entry): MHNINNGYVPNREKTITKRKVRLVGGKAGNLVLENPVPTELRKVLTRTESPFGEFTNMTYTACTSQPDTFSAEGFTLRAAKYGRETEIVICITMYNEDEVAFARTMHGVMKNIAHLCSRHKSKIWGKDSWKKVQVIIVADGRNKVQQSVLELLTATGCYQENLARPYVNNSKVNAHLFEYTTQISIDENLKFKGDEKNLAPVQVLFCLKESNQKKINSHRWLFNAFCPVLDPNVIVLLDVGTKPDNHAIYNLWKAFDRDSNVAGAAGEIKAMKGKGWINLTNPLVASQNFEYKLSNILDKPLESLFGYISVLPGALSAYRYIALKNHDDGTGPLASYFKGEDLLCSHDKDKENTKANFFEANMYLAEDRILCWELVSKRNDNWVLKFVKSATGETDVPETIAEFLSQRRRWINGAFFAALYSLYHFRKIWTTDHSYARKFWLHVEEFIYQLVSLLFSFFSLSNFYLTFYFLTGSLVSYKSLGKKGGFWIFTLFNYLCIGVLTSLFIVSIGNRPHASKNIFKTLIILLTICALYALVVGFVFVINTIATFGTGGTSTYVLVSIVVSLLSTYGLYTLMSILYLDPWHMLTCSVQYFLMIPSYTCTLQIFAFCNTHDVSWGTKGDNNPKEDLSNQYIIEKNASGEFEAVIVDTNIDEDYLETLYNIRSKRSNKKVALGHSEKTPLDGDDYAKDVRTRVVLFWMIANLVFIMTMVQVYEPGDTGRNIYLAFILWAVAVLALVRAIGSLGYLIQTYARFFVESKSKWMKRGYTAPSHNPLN

Cryptococcus neoformans [2] = assay: In vitro antifungal activity of compound was tested against Cryptococcus neoformans CY 1057
Aspergillus fumigatus = assay: In vitro antifungal activity of compound was tested against Aspergillus fumigatus CF1003
Pichia kudriavzevii = assay: In vitro antifungal activity against Candida krusei CY 1191; assay type: functional, organism-based
Candida albicans [3] = assay: In vitro antifungal activity against Candida albicans CY 3003; assay type: functional, organism-based
Candida albicans [4] = assay: In vitro antifungal activity against Candida albicans CY 1124; assay type: functional, organism-based
Cryptococcus neoformans [5] = assay: In vitro antifungal activity of compound was tested against Cryptococcus neoformans CY 1059
Candida albicans [6] = assay: In vitro antifungal activity against Candida albicans CY 1003; assay type: functional, organism-based
Nakaseomyces glabratus = assay: In vitro antifungal activity against Candida glabrata CY 1014; assay type: functional, organism-based
Candida tropicalis = assay: In vitro antifungal activity of compound was tested against Candida tropicalis CY 1038; assay type: functional, organism-based
Mus musculus [7] = assay: In vivo antifungal activity was evaluated in target organ kidney assay (TOKA) in mice infected with Candida albicans CY 10025 X 10e5 cell after intravenous administration of compound at 5 mg/kg; assay type: functional
Method in brief: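 Systemic candidiasis in mice, target organ kidney assay: infection with 5 × 10^5 cells/mouse, compound given iv at 0, 2 and 4 h post-infection in 5% DMSO-5% PEG300-30% HPCD. Kidney CFU counted; T/C = treated CFU/control CFU × 100.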

Candida parapsilosis = assay: In vitro antifungal activity of compound was tested against Candida parapsilosis CY 1028; assay type: functional, organism-based; conditions: Lodderomyces parapsilosis
Mus musculus [8] = assay: In vivo antifungal activity was evaluated in target organ kidney assay (TOKA) in mice infected with Candida albicans CY 10025 X 10e5 cell after intravenous administration of compound at 1 mg/kg; assay type: functional
Method in brief: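 Systemic candidiasis in mice, infected with C. albicans CY1002 at 5 × 10^5 cells/mouse. Dosed iv at 0, 2 and 4 h after infection: 5 mg/kg in 5% DMSO 5% PEG300-30% HPCD, comparator azole at 1 mg/kg. Kidney CFU counted; T/C = treated CFU/control CFU × 100.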

Candida albicans [9] = assay: In vitro antifungal activity against […] CY 1057; assay type: functional, organism-based
Candida albicans [10] = assay: In vitro antifungal activity against Aspergillus fumigatus CF 1003; assay type: functional, organism-based

Compound	IC50 (Candida albicans [1]) [µg/mL]	IC50 (Chitin synthase 1)	further results
CCCCCN(C/C=C/C#CC(C)(C)C)c1cccc2c1CCC(=O)N2	> 200	1.1 nM	
CCOP(=O)(OCC)OC1Cc2c(cccc2N(C)CC#CC#CC(C)(C)C)NC1=O (stereo not drawn)	2.1 (≈ 4.7 µM)	0.76 nM	IC50 (Cryptococcus neoformans [2]): 0.23 µg/mL (≈ 0.515 µM); IC50 (Aspergillus fumigatus): 21 µg/mL (≈ 47 µM)
CN(CC#CC#CC(C)(C)C)c1cccc2c1CCC(=O)N2	0.07 (≈ 0.238 µM)	0.14 nM	IC50 (Pichia kudriavzevii): 0.31 µg/mL (≈ 1.05 µM); IC50 (Candida albicans [3]): 0.09 µg/mL (≈ 0.306 µM); IC50 (Candida albicans [4]): 0.17 µg/mL (≈ 0.577 µM); IC50 (Cryptococcus neoformans [5]): > 200 µg/mL; IC50 (Candida albicans [6]): 0.1 µg/mL (≈ 0.34 µM); IC50 (Nakaseomyces glabratus): 0.47 µg/mL (≈ 1.6 µM); IC50 (Aspergillus fumigatus): 43 µg/mL (≈ 146 µM); IC50 (Candida tropicalis): 0.07 µg/mL (≈ 0.238 µM); T/C (Mus musculus [7]): 34%; IC50 (Candida parapsilosis): 0.5 µg/mL (≈ 1.7 µM)
OC(Cn1cncn1)(Cn1cncn1)c1ccc(F)cc1F [FLUCONAZOLE]	1.2 (≈ 3.92 µM)		T/C (Mus musculus [8]): 38%; IC50 (Candida albicans [9]): 3.4 µg/mL (≈ 11.1 µM); IC50 (Candida albicans [10]): 50 µg/mL (≈ 163 µM)
CN(CC#CC#CC(C)(C)C)c1cccc2c1CC(N)C(=O)N2 (stereo not drawn)	20 (≈ 64.6 µM)	12.3 nM	IC50 (Cryptococcus neoformans [2]): 15 µg/mL (≈ 48.5 µM); IC50 (Aspergillus fumigatus): 35 µg/mL (≈ 113 µM); T/C (Mus musculus [7]): 23%
CC(C)(C)C#C/C=C/CNc1cccc2ncccc12		4500 nM	
COC(C)(C)C#CC#CCN(C)c1cccc2c1CCC(=O)N2	3.5 (≈ 11.3 µM)	1030 nM	
CC(=O)Nc1cccc(NC/C=C/C#CC(C)(C)C)c1		1000 nM	
CN(CC#CC#Cc1ccccc1)c1cccc2c1CCC(=O)N2	> 200	13700 nM	
CC(C)(C)C#C/C=C/CNc1cccc2oc(=O)ccc12		12000 nM	
CN(CC#CC#CC(C)(C)C)c1cccc2c1CC(O)C(=O)N2 (stereo not drawn)	0.13 (≈ 0.419 µM)	3 nM	IC50 (Cryptococcus neoformans [2]): > 200 µg/mL; IC50 (Aspergillus fumigatus): 82 µg/mL (≈ 264 µM); T/C (Mus musculus [7]): 39%
Cn1c(=O)ccc2c(NC/C=C/C#CC(C)(C)C)cccc21		16000 nM	
CN(CCCC#CC(C)(C)C)c1cccc2c1CCC(=O)N2	> 200	8.95 nM	
CN(C/C=C/C#CC(C)(C)C)c1cccc2c1CCC(=O)N2	0.19 (≈ 0.641 µM)	2.77 nM	
CN(C/C=C\C#CC(C)(C)C)c1cccc2c1CCC(=O)N2	95 (≈ 320 µM)	13.2 nM	
CN(Cc1ccc(C#CC(C)(C)C)cc1)c1cccc2c1CCC(=O)N2	> 200	7.22 nM	

Compound	IC50 (Candida albicans [1]) [µg/mL]	IC50 (Chitin synthase 1)	further results
CC(C)(C)C#C/C=C/CN(c1cccc2c1CCC(=O)N2)S(C)(=O)=O	> 200	391 nM	
CC(C)(C)C#C/C=C/CNCc1ccc(O)nc1		211000 nM	
CC(C)[C@@H](N)C(=O)OC1Cc2c(cccc2N(C)CC#CC#CC(C)(C)C)NC1=O (stereo partly drawn)	1.3 (≈ 3.17 µM)	14.9 nM	IC50 (Cryptococcus neoformans [2]): 16 µg/mL (≈ 39.1 µM); IC50 (Aspergillus fumigatus): 19 µg/mL (≈ 46.4 µM); T/C (Mus musculus [7]): 15%
CN(CC#CC#CC(C)(C)O)c1cccc2c1CCC(=O)N2	> 200	213 nM	
CCCN(C/C=C/C#CC(C)(C)C)c1cccc2c1CCC(=O)N2	> 200	0.68 nM	
CC(C)(C)C#C/C=C/CN(Cc1ccccc1)c1cccc2c1CCC(=O)N2	> 200	54 nM	
CC(C)(C)C#C/C=C/CNc1cccc2nc(O)ccc12	3.3 (≈ 11.8 µM)	71.3 nM and 70 nM	
CCN(C/C=C/C#CC(C)(C)C)c1cccc2c1CCC(=O)N2	0.27 (≈ 0.87 µM)	0.9 nM	
CCCCN(C/C=C/C#CC(C)(C)C)c1cccc2c1CCC(=O)N2	> 200	0.35 nM	
CC(C)(C)CCCCCNc1cccc2[nH]c(=O)ccc12		> 350000 nM	
CC(=O)N(C/C=C/C#CC(C)(C)C)c1cccc2c1CCC(=O)N2	> 200	775 nM	
CC(C)(C)C#C/C=C/CNc1cccc2c1CCC(=O)N2	> 200	70.9 nM	
C[C@@H]([C@H](N)C(=O)N[C@H](C(=O)O)[C@H]1O[C@@H](n2ccc(=O)[nH]c2=O)[C@H](O)[C@@H]1O)[C@H](O)c1ccc(O)cn1 [NIKKOMYCIN]	12 (≈ 24.2 µM)	3200 nM	IC50 (Pichia kudriavzevii): > 200 µg/mL; IC50 (Candida albicans [3]): 7 µg/mL (≈ 14.1 µM); IC50 (Candida albicans [4]): 15 µg/mL (≈ 30.3 µM); IC50 (Cryptococcus neoformans [5]): > 200 µg/mL; IC50 (Candida albicans [6]): 81 µg/mL (≈ 163 µM); IC50 (Nakaseomyces glabratus): > 200 µg/mL; IC50 (Aspergillus fumigatus): 11 µg/mL (≈ 22.2 µM); IC50 (Candida tropicalis): 73 µg/mL (≈ 147 µM); IC50 (Candida parapsilosis): 13 µg/mL (≈ 26.2 µM)
CCC#CC#CCN(C)c1cccc2c1CCC(=O)N2	200 (≈ 751 µM)	7.88 nM	
CC(C)N(C/C=C/C#CC(C)(C)C)c1cccc2c1CCC(=O)N2	> 200	1.23 nM	

Reference: ChEMBL document CHEMBL1133216, “Synthesis and structure-activity relationships of novel fungal chitin synthase inhibitors” (Bioorg Med Chem Lett, 2000)
